Laboratory results as given in ChEMBL document CHEMBL3779798, “Novel seleno- and thio-urea derivatives with potent in vitro activities against several cancer cell lines” (Eur J Med Chem, 2016).
Calls of active or inactive are those of the source. No cut-off for these calls is given here.

Assays:
[1] = Anticancer activity against human PANC1 cells assessed as inhibition of cell growth after 48 hrs by MTT assay; type: functional, cell-based; details: PANC-1, 48 h
How it was run: (§1)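 MTT assay at 3,000 cells/well. Cells treated with DMSO or seven concentrations from 0.5 to 50 µM for 24, 48 or 72 h. MTT added 3 h before the end point; formazan dissolved in DMSO and read at 570 and 630 nm. IC50 is the concentration giving 50% growth inhibition. Media: PANC-1, BxPC3 and 1205Lu in DMEM; DU145 and A549 in RPMI 1640; HT29, HCT116 and RKO in McCoy's 5A, all with 10% FBS and pen/strep, at 37 °C and 5% CO2.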

[2] = system: HCT-116; assay: Induction of apoptosis in human HCT116 cells assessed as late apoptotic cells at 2.5 uM after 24 hrs by annexin-V staining based flow cytometry analysis (reference value: 1.06%); type: functional
[3] = system: RKO; assay: Anticancer activity against human RKO cells assessed as inhibition of cell growth after 24 hrs by MTT assay; type: functional, cell-based; how it was run: as §1
[4] = system: HCT-116; assay: Induction of apoptosis in human HCT116 cells assessed as necrotic cells at 2.5 uM after 24 hrs by caspase3/7 reagent based flow cytometry (reference value: 4.14%); type: functional
[5] = system: HCT-116; assay: Decrease in number of viable cells in human HCT116 cells at 5 uM after 24 hrs by calcein-AM and ethidium homodimer-1 staining based flow cytometry analysis (reference value: 94.9%); type: functional
[6] = system: HCT-116; assay: Induction of apoptosis in human HCT116 cells assessed as necrotic cells at 2.5 uM after 24 hrs by annexin-V staining based flow cytometry analysis (reference value: 0.72%); type: functional
[7] = system: HCT-116; assay: Reduction of XIAP level in human HCT116 cells after 24 hrs by western blot analysis; type: functional, cell-based
How it was run: (§2)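 HCT116 cells (6 × 10^5/well) treated with rising concentrations for 24 h. Lysed in RIPA with phosphatase and protease inhibitors and PMSF, cleared at 15,000 g for 10 min. Lysates resolved by SDS-PAGE, transferred to PVDF, probed overnight in the cold with primary antibodies, then peroxidase-linked secondary for 1–4 h at room temperature, detected by ECL; β-actin antibody used.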

[8] = Anticancer activity against human HCT116 cells assessed as inhibition of cell growth after 72 hrs by MTT assay; type: functional, cell-based; details: HCT-116, 72 h; how it was run: as §1
[9] = Anticancer activity against human DU145 cells assessed as inhibition of cell growth after 24 hrs by MTT assay; type: functional, cell-based; details: DU-145, 24 h; how it was run: as §1
[10] = system: HCT-116; assay: Decrease in pro-caspase3 level in human HCT116 cells at 0.5 to 5 uM after 24 hrs by western blot analysis; type: functional, cell-based
How it was run: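 HCT116 cells (6 × 10^5/well) treated for 24 h. Whole-cell lysates made in RIPA buffer with phosphatase and protease inhibitors and PMSF, cleared at 15,000 g, resolved by SDS-PAGE and transferred to PVDF. Blots probed overnight in the cold with primary antibodies, then peroxidase-linked secondaries, and detected by ECL; β-actin antibody used.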

[11] = Anticancer activity against human BxPC3 cells assessed as inhibition of cell growth after 72 hrs by MTT assay; type: functional, cell-based; details: BXPC-3, 72 h; how it was run: as §1
[12] = system: RKO; assay: Anticancer activity against human RKO cells assessed as inhibition of cell growth after 48 hrs by MTT assay; type: functional, cell-based; how it was run: as §1
[13] = Anticancer activity against human 1205 Lu cells assessed as inhibition of cell growth after 24 hrs by MTT assay; type: functional, cell-based; how it was run: as §1
[14] = Anticancer activity against human BxPC3 cells assessed as inhibition of cell growth after 24 hrs by MTT assay; type: functional, cell-based; details: BXPC-3, 24 h; how it was run: as §1
[15] = system: HCT-116; assay: Induction of apoptosis in human HCT116 cells assessed as viable cells at 1 uM after 24 hrs by caspase3/7 reagent based flow cytometry (reference value: 88.4%); type: functional; details: HCT-116, 24 h, read-out: Activity
[16] = system: HCT-116; assay: Induction of apoptosis in human HCT116 cells assessed as late apoptotic cells at 2.5 uM after 24 hrs by caspase3/7 reagent based flow cytometry (reference value: 2.28%); type: functional
[17] = system: HCT-116; assay: Reduction in Bcl2 level in human HCT116 cells after 24 hrs by western blot analysis; type: functional, cell-based; how it was run: as §2
[18] = Induction of cell death in human HCT116 cells at 2.5 uM after 24 hrs by calcein-AM and ethidium homodimer-1 staining based flow cytometry analysis (reference value: 1.1%); type: functional, HCT-116
[19] = system: HCT-116; assay: Induction of apoptosis in human HCT116 cells assessed as early apoptotic cells at 5 uM after 24 hrs by caspase3/7 reagent based flow cytometry (reference value: 5.18%); type: functional
[20] = system: HCT-116; assay: Induction of apoptosis in human HCT116 cells assessed as early apoptotic cells at 2.5 uM after 24 hrs by caspase3/7 reagent based flow cytometry (reference value: 5.18%); type: functional
[21] = Induction of cell death in human HCT116 cells at 1 uM after 24 hrs by calcein-AM and ethidium homodimer-1 staining based flow cytometry analysis (reference value: 1.1%); type: functional, HCT-116
[22] = system: HCT-116; assay: Induction of apoptosis in human HCT116 cells assessed as early apoptotic cells at 2.5 uM after 24 hrs by annexin-V staining based flow cytometry analysis (reference value: 7.84%); type: functional
[23] = Anticancer activity against human DU145 cells assessed as inhibition of cell growth after 48 hrs by MTT assay; type: functional, cell-based; details: DU-145, 48 h; how it was run: as §1
[24] = system: HCT-116; assay: Induction of apoptosis in human HCT116 cells assessed as necrotic cells at 1 uM after 24 hrs by annexin-V staining based flow cytometry analysis (reference value: 0.72%); type: functional
[25] = Induction of cell death in human HCT116 cells at 5 uM after 24 hrs by calcein-AM and ethidium homodimer-1 staining based flow cytometry analysis (reference value: 1.1%); type: functional, HCT-116
[26] = system: HCT-116; assay: Induction of apoptosis in human HCT116 cells assessed as late apoptotic cells at 1 uM after 24 hrs by caspase3/7 reagent based flow cytometry (reference value: 2.28%); type: functional
[27] = Anticancer activity against human PANC1 cells assessed as inhibition of cell growth after 24 hrs by MTT assay; type: functional, cell-based; details: PANC-1, 24 h; how it was run: as §1
[28] = system: A549; assay: Anticancer activity against human A549 cells assessed as inhibition of cell growth after 48 hrs by MTT assay; type: functional, cell-based; details: A549, 48 h; how it was run: as §1
[29] = system: HCT-116; assay: Decrease in number of viable cells in human HCT116 cells at 1 uM after 24 hrs by calcein-AM and ethidium homodimer-1 staining based flow cytometry analysis (reference value: 94.9%); type: functional
[30] = system: HT-29; assay: Anticancer activity against human HT-29 cells assessed as inhibition of cell growth after 48 hrs by MTT assay; type: functional, cell-based; details: HT-29, 48 h; how it was run: as §1
[31] = system: HT-29; assay: Potency index, ratio IC50 of 5-FU to IC50 of compound for anticancer activity against human HT-29 cells; type: functional
How it was run: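 Colon lines (McCoy's 5A, 10% FBS, penicillin/streptomycin, 37 °C, 5% CO2) seeded at 3,000 cells/well and exposed 24, 48 or 72 h to DMSO or seven concentrations across 0.5–50 µM. MTT added 3 h before end; formazan dissolved in DMSO, absorbance read at 570 and 630 nm. IC50 (50% growth inhibition) from curve fitting; index is the 5-FU IC50 divided by the compound IC50.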

Question: What does the source list for `Br.Br.N=C(N)[Se]Cc1nc2ccccc2nc1C[Se]C(=N)N`?
Answer: IC50 [1]: 2.9 µM; Activity [2]: 11.64%; IC50 [3]: 3.8 µM; Activity [4]: 2.78%; Activity [5]: 73.4%; Activity [6]: 0.58%; Activity [7]: Dose-dependent effect; IC50 [8]: 0.7 µM; IC50 [9]: 2.3 µM; Activity [10]: Active; IC50 [11]: 2.2 µM; IC50 [12]: 1.9 µM; IC50 [13]: 3.3 µM; IC50 [14]: 3.6 µM; viability at 1 µM [15]: 87%; Activity [16]: 5.72%; Activity [17]: Dose-dependent effect; Activity [18]: 5.1%; Activity [19]: 27.66%; Activity [20]: 6.48%; Activity [21]: 0.7%; Activity [22]: 21.6%; IC50 [23]: 2.8 µM; Activity [24]: 0.2%; Activity [25]: 19.3%; Activity [26]: 2.64%; IC50 [27]: 6.6 µM; IC50 [28]: 2 µM; Activity [29]: 96.9%; IC50 [30]: 4.1 µM; Ratio IC50 [31]: >50
